The text below walks through data of ChEMBL document CHEMBL5029150, “Controlling Intramolecular Interactions in the Design of Selective, High-Affinity Ligands for the CREBBP Bromodomain” (J Med Chem, 2021).

The structures appear in SMILES notation. The source made the active and inactive calls. The rule behind the calls is not given here.

In test [1] the target is SWI/SNF-related matrix-associated actin-dependent regulator of chromatin subfamily A member 4 (Homo sapiens) (UniProt P51532). Description: Binding affinity to human SMARCA4 assessed as dissociation constant up to 1 uM by BROMOscan assay. The settings on record: dose microM <=1. The method in brief: (§1)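 BROMOscan competition binding panel of 12 phylogenetically diverse bromodomains, including the CREBBP and EP300 bromodomains.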

Test [2] has as its target T1, Peregrin (Homo sapiens) (UniProt P55201).
T1 sequence (whole entry): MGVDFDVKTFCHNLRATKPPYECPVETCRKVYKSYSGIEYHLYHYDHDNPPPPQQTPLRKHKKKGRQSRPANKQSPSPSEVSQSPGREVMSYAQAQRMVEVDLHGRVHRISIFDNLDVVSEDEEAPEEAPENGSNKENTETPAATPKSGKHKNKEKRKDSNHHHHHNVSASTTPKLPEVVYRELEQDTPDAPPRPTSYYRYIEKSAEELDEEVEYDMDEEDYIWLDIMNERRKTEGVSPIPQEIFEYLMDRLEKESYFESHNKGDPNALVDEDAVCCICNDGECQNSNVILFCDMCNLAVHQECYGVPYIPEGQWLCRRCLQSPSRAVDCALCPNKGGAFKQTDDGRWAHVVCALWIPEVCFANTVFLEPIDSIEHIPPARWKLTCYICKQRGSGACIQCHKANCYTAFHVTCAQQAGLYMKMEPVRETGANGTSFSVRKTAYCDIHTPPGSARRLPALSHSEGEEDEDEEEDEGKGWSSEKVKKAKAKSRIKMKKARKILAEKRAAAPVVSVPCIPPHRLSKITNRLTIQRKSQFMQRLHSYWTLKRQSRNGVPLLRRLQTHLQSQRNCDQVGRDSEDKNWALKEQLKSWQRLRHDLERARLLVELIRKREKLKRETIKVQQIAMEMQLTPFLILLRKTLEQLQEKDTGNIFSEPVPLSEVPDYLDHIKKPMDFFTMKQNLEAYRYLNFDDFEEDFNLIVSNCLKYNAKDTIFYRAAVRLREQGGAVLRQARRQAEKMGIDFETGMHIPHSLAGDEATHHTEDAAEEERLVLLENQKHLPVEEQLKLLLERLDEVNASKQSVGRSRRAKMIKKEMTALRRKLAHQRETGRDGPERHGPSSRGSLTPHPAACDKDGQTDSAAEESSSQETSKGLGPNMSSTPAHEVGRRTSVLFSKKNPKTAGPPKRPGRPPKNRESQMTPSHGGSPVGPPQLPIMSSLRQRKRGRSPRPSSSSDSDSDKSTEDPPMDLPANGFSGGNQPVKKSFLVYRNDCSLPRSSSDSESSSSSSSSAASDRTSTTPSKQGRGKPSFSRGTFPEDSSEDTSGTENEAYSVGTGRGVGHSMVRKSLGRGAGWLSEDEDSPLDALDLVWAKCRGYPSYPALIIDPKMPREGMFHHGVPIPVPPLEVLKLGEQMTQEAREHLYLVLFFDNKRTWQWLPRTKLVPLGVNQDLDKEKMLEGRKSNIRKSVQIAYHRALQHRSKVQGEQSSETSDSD
Briefly: Binding affinity to human BRPF1 assessed as dissociation constant up to 1 uM by BROMOscan assay. The note with it: dose microM <=1. In outline: as §1

Test [3] deals with T2, CREB-binding protein/Histone acetyltransferase p300 (Homo sapiens) (UniProt Q09472+Q92793). Description: Inhibition of CREBBP/EP300 in human HCT-116 cells assessed as reduction in c-Myc expression at 10 uM for 24 hrs by Western blot analysis. It counts as cell-based. The method in brief:
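HCT116 human colorectal cancer cells were exposed to ligand at 10 μM for 6, 16 or 24 h. c-Myc, H3K18Ac and H3K27Ac levels were read by western blot, with acetylation marks expressed relative to the t = 0 level.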
In general terms: A western blot detects proteins with antibodies after separation by electrophoresis.

Test [4] concerns the target Bromodomain-containing protein 4 (Homo sapiens, UniProt O60885). Briefly: Binding affinity to human BRD4 bromodomain 1 assessed as dissociation constant up to 1 uM by BROMOscan assay. The settings on record: dose microM <=1. In outline:
as §1

In test [5] the target is T3, Transcription intermediary factor 1-alpha (Homo sapiens) (UniProt O15164).
T3 sequence (whole entry): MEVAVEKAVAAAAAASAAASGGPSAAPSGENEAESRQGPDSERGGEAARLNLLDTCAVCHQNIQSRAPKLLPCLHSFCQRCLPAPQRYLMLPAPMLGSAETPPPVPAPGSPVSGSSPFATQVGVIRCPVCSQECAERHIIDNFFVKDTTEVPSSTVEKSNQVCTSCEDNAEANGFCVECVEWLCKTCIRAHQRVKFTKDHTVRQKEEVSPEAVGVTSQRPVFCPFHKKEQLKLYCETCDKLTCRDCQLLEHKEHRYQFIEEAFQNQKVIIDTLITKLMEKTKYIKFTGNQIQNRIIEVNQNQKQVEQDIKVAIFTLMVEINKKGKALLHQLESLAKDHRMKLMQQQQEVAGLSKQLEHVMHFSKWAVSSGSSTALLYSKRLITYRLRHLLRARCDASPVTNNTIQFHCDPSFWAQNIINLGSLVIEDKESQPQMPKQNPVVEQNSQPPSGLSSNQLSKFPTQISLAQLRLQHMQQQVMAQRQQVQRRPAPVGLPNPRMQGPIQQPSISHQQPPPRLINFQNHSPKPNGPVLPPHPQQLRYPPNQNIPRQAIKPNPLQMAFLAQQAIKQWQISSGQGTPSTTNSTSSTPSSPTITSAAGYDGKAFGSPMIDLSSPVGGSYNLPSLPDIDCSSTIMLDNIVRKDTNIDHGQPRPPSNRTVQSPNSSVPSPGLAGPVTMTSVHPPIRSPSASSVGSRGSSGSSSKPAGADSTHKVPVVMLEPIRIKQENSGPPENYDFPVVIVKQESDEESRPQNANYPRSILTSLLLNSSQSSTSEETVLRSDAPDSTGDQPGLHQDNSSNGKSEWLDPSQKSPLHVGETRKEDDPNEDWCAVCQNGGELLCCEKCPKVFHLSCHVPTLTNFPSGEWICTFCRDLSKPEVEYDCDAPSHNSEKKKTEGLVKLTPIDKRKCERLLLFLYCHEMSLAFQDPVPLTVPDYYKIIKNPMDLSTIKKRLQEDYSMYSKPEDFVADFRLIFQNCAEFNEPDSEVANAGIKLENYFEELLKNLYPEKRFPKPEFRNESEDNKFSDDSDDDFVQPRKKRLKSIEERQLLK
Briefly: Binding affinity to human TRIM24 assessed as dissociation constant up to 1 uM by BROMOscan assay. The note with it: dose microM <=1. The method in brief: as §1

For test [6], the target named is Histone acetyltransferase KAT2B (Homo sapiens) (UniProt Q92831). Briefly: Binding affinity to human PCAF assessed as dissociation constant up to 1 uM by BROMOscan assay. The note with it: dose microM <=1. The method in brief:
as §1

Test [7] addresses Bromodomain-containing protein 2 (Homo sapiens) (UniProt P25440). Description: Binding affinity to human BRD2 bromodomain 1 assessed as dissociation constant up to 1 uM by BROMOscan assay. The note with it: dose microM <=1. In outline:
as §1

In test [8] the target is CREB-binding protein (Homo sapiens, UniProt Q92793). Briefly: Binding affinity to human CREBBP bromodomain expressed in Escherichia coli BL21 (DE3)-RIL assessed as dissociation constant by ITC assay. On the technique in general: In ITC the heat of successive injections is recorded.
CREB-binding protein, sequence (Q92793 whole entry): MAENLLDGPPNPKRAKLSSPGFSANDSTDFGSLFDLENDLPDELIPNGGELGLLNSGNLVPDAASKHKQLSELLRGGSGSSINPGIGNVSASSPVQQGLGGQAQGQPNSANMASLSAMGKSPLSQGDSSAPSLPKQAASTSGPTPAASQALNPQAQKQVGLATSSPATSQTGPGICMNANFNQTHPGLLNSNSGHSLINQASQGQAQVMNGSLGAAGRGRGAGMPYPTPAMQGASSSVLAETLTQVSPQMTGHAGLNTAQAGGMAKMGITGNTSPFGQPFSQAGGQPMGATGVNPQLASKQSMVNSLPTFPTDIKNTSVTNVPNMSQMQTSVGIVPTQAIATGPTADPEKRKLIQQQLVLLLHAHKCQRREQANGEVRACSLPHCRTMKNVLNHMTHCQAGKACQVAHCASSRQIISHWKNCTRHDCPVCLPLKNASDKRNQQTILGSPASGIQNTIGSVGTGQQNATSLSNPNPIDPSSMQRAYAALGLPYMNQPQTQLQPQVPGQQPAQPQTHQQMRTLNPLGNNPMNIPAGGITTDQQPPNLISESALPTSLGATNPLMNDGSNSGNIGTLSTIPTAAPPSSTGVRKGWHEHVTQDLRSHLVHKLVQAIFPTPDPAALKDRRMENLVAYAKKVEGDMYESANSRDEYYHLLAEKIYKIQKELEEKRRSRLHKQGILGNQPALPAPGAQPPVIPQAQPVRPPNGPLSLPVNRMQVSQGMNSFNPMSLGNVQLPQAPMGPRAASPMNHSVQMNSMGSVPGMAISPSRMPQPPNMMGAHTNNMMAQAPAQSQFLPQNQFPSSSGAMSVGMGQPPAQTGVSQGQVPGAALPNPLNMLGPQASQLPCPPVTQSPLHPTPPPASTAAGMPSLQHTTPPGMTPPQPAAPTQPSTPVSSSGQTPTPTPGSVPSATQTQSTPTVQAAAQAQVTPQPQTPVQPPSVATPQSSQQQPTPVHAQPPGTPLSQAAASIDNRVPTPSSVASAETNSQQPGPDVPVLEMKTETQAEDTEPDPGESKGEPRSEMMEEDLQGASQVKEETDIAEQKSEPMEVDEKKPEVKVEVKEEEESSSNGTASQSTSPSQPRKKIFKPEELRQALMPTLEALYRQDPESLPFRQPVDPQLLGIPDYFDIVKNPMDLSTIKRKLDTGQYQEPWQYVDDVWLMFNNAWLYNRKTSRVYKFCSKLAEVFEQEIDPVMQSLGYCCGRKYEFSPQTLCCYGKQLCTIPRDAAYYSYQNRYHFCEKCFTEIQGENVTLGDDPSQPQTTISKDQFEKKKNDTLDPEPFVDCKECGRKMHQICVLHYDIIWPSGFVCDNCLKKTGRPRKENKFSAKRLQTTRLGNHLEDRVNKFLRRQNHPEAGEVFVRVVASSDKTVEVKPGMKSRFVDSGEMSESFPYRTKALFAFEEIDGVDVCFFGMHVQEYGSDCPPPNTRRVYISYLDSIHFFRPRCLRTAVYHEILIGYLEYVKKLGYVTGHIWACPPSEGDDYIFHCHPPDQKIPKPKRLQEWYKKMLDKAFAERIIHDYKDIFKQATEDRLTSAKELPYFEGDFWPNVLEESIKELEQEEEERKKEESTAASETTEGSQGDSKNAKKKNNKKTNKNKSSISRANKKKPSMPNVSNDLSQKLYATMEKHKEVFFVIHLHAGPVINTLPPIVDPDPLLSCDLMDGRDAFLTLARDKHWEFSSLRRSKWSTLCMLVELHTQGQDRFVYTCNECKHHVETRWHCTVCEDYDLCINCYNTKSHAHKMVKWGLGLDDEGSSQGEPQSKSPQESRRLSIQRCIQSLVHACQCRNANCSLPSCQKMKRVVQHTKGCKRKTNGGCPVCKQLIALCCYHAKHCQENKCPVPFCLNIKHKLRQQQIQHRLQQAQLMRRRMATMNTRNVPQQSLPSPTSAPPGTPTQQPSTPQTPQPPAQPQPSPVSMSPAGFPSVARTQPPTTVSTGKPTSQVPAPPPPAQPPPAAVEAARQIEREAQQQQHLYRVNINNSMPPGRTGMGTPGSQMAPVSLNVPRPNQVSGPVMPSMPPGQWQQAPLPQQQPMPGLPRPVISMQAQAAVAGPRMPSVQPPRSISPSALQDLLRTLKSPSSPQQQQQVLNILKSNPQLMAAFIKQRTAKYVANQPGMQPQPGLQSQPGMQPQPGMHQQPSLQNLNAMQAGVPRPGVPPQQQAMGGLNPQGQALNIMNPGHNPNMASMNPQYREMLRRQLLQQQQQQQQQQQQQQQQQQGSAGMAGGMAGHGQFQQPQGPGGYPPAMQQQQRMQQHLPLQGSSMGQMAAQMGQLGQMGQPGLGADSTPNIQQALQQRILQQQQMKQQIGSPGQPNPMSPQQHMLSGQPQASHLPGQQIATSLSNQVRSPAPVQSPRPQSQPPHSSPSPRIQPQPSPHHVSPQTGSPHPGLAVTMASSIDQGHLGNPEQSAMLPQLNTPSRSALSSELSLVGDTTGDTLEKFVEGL
Test [9] has as its target T2, CREB-binding protein/Histone acetyltransferase p300 (Homo sapiens). Description: Inhibition of CREBBP/EP300 in human HCT-116 cells assessed as reduction in c-Myc mRNA expression at 10 uM by Q-PCR analysis. It counts as cell-based.

T2 sequence (Q09472 whole entry, looked up): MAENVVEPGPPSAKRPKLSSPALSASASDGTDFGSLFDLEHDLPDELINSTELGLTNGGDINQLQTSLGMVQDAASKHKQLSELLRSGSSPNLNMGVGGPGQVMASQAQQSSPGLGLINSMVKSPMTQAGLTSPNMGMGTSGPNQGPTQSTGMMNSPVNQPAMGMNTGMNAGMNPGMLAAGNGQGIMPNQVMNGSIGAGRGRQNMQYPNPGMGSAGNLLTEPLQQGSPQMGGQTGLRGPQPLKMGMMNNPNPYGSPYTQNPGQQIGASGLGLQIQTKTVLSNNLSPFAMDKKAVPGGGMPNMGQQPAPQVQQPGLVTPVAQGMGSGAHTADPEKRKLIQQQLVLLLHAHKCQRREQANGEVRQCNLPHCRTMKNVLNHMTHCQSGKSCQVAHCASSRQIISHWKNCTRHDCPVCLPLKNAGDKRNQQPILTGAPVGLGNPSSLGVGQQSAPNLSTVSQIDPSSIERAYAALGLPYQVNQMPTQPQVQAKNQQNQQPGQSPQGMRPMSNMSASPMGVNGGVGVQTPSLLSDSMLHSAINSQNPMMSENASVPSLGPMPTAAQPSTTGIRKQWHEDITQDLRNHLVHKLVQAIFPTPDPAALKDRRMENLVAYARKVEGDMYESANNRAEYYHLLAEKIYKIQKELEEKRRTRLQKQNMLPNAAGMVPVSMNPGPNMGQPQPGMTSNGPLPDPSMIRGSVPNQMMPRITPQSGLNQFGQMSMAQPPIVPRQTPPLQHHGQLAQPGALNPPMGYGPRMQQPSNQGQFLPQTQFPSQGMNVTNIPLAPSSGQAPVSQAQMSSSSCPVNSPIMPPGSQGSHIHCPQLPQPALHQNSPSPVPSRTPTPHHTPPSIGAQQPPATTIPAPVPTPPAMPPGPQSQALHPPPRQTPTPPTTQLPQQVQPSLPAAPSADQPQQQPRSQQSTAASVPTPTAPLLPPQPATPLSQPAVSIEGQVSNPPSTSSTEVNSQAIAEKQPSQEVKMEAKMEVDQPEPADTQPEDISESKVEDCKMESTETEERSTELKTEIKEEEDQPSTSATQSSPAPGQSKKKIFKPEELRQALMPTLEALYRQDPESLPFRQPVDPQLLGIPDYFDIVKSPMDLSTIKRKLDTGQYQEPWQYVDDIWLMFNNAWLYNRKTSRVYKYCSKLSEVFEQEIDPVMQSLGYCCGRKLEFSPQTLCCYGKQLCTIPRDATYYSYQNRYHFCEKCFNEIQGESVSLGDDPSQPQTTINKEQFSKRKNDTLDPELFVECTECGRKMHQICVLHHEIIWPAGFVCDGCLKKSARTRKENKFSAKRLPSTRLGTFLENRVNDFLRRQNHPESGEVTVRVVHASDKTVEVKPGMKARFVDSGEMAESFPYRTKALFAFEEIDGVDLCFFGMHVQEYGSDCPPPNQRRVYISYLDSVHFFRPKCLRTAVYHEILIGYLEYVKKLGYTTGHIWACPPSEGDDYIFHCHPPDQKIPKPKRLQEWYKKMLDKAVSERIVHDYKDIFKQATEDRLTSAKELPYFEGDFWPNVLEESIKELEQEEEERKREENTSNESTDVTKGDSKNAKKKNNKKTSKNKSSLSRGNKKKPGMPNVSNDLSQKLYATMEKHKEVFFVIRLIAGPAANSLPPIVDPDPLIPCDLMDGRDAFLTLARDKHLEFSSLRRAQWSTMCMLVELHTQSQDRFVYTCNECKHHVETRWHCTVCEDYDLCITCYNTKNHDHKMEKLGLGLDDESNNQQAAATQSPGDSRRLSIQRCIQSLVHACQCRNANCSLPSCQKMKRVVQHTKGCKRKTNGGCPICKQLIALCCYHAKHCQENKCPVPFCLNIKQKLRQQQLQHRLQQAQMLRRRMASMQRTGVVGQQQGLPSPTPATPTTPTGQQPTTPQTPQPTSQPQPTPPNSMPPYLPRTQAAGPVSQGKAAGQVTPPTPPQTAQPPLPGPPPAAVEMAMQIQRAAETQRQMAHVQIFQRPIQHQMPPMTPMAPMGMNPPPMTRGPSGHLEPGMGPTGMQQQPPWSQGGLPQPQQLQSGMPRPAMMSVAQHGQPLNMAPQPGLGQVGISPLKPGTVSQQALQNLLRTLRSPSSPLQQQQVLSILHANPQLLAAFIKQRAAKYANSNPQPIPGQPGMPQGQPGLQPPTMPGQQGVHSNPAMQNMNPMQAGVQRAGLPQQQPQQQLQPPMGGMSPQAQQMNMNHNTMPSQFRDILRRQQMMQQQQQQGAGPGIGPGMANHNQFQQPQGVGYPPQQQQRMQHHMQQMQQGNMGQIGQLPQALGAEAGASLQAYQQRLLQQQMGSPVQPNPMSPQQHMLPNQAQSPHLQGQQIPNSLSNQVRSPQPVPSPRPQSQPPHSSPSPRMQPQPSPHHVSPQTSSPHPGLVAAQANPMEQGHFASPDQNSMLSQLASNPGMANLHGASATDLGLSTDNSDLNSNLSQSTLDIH
T2 sequence (Q92793 whole entry, looked up): as the sequence (Q92793 whole entry) above

For `COc1ccc2c(c1)N(CCC/C=C/c1cccc3c1N[C@@H](C)CC(=O)N3)CCC2`, the outcome in test [1], in test [2], in [4], in test [5], in test [6] and in test [7] was inactive. Moreover, the inhibition entry in [3] is “inactive”. Also, the Kd result in test [8] was “Not Active”.

As to `COc1ccc2c(c1)N(CCC/C=C/c1cccc3c1N[C@H](C)CC(=O)N3)CCC2`, the result in test [1], in [2], in test [4], in test [5], in [6] and in test [7] was inactive. Besides, the inhibition result in [9] was “Active”.
